Among the data in ChEMBL document CHEMBL4513216, “Probing the Open Global Health Chemical Diversity Library for Multistage-Active Starting Points for Next-Generation Antimalarials” (ACS Infect Dis, 2020) are cytotoxicity values, retold here.

A short description of this data set: Toxicity liver stage against HepG2, at 10uM. In kind it is cell-based. Details: test concentration 10 uM, cell line HepG2-A16-CD81EGFP. To be noted: human, HepG2-A16-CD81EGFP cells; read-out: INHIBITION
The essentials:
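Uninfected HepG2-A16-CD81EGFP cells, 3 × 10^3 per well, 1536-well, plated on prespotted compound at 10 μM final, parasite-free screening media added to match infected plates; puromycin 10 μM positive, DMSO 0.5% negative; run in parallel with 48 h PbLuc assay at 37 °C, 5% CO2; viability by CellTiter-Glo luminescence, normalized to controls.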
For the compound `CCOCCCNC(=O)NCc1c(C)nn(C)c1C`, the cytotoxicity at 10 µM is -5.28%. Take `O=C(Nc1cccc2c1CCCC2)c1cccnc1N1CCCNCC1`: the cytotoxicity at 10 µM turned out to be 6.84%. With `CC(=O)N1N=C(c2cccs2)OC1C(=O)NCc1ccc(C)o1` (stereo unspecified), the cytotoxicity at 10 µM is -4.67%. For `CCC(C)N1C(=O)c2ccc(C(=O)NCCc3c[nH]cn3)cc2C1=O` (stereo unspecified) the value was -8.64%.

`OCc1cc2ccccc2nc1N1CCCCC1`: the cytotoxicity at 10 µM is 14.1%. Turning to `COc1cc(OC)cc(C(=O)Nc2ncnc3c2CCC3)c1`, the cytotoxicity at 10 µM was -179%. Regarding `CSc1ncccc1C(=O)NCCC(O)c1ccco1` (stereo unspecified), the cytotoxicity at 10 µM was -2.93%. Regarding `O=C(NCCn1ccc(-c2ccncc2)n1)C1CC1`, the cytotoxicity at 10 µM is -2.08%. As for `CCN1CC[C@]2(CN(C(=O)[C@H]3CCCO3)C[C@H]2c2ccccc2)C1=O`, the cytotoxicity at 10 µM worked out at 5.98%. The same measure for `O=C(C1CCOC1)N1C[C@H]2CN(c3ccccc3)C(=O)[C@H]2C1` (stereo partly specified): -123%; for `Cc1cnc(N2CCCC3(COCCN(c4ccc(C)nn4)C3)C2)nc1` (stereo unspecified): -126%.

On to `CCCN(CCC)c1ncc(S(=O)(=O)c2ccccc2)c(N)n1`, for which the cytotoxicity at 10 µM is -2.26%. For `Cc1cc(C(=O)N(C)Cc2cccs2)nc(N2CCCCC2)n1` the value was 17.5%; for `CN(C)CC(=O)N1CCCC1c1cncc(Oc2ccc(F)cc2)n1` (stereo unspecified), -10.9%; for `O=C(c1c[nH]c(=O)[nH]c1=O)N1CCCC(c2cnccn2)C1` (stereo unspecified), -3.58%. `C[C@]1(O)CN(CCC(N)=O)CC[C@@H]1Oc1cccc(F)c1`: the cytotoxicity at 10 µM is -0.224%. The same measure for `Cn1nc(C2CCCNC2)c2c(C(=O)NC3CC3)cc(C3CC3)nc21` (stereo unspecified): 14.5%. For `Cc1ccc(CN2CCCC23Cc2ccccc2CNC3=O)cc1` (stereo unspecified) the value was 8.82%.

Consider `Cc1nc(CNC(=O)Nc2cc(F)ccc2N2CCN(C)CC2)no1`, for which the cytotoxicity at 10 µM is -8.8%. The same measure for `CCc1noc(CN2CCN(C(=O)Cc3ccc(F)cc3)CC2)n1`: 10.4%; for `CCOc1ccccc1N(C)Cc1nccn1C`: -3.83%. For `CN(Cc1ccc(C(=O)O)cc1)C(=O)c1sccc1OC(F)F` the value was -6.59%. With `CC(C)c1csc(C2CCCN(C(=O)c3ccc(=O)n(C)c3)C2)n1` (stereo unspecified), the cytotoxicity at 10 µM is -48.2%. In the case of `Cc1cccc(C(=O)N2CCN(C)CC2)c1NC(=O)c1ccncc1`, the cytotoxicity at 10 µM was -10.8%. `Cc1n[nH]c(NC(=O)c2ccc(COCC(F)(F)F)cc2)c1C`: the cytotoxicity at 10 µM was -0.81%. For `Cc1ccc(C(NC(=O)C2CC2)c2cccc(S(C)(=O)=O)c2)cc1` (stereo unspecified) the value was -9.8%. The same measure for `CC(C)(C)c1nc(CC(=O)Nc2cnccc2O)cs1`: 9.09%; for `C=C(C)CN1CCC(NC(=O)Nc2ccc(F)c(C(=O)NC)c2)CC1`: 5.58%. For `CCc1noc(CS(=O)(=O)Cc2ccccc2Cl)n1` the value was -6.75%; for `CCN(CC)C(=O)COc1nc(C(C)C)no1`, 3.6%. `O=C(CN1CCOC(c2ccc(Cl)s2)C1)NCc1ccco1` (stereo unspecified): the cytotoxicity at 10 µM is -3.09%.

As to `CN(C)c1ccc(NC(=O)C2CN(Cc3ccccc3)CCO2)cn1` (stereo unspecified), the cytotoxicity at 10 µM came to 4.46%. For `Cc1cc(CNC(=O)NCc2ccccc2N2CCOCC2)no1` the value was 1.15%.

Take `O=C(Nc1nnc[nH]1)C(c1cccc(F)c1)N1CCOCC1` (stereo unspecified): the cytotoxicity at 10 µM is -9.07%. In the case of `NC(=O)CCSCc1ccc(Br)c(F)c1`, the cytotoxicity at 10 µM was -4.81%. The same measure for `CN(Cc1nnc2n1CCC2)S(=O)(=O)c1ccc(Br)cc1Cl`: -6.08%. Take `CCC(=O)NC1CCCN(C(=O)Nc2cc(-c3ccccc3)on2)C1` (stereo unspecified): the cytotoxicity at 10 µM amounted to 6.64%.

As to `CCC1CN(CC(=O)NCCC#N)CCO1` (stereo unspecified), the cytotoxicity at 10 µM is 2.28%.

With `N#Cc1ccnc(SCC2CN=C(N3CCOCC3)S2)c1` (stereo unspecified), the cytotoxicity at 10 µM was -22.9%. Turning to `Cc1cccc(C(C)CNC(=O)N2CCC3(C2)OCCO3)c1` (stereo unspecified), the cytotoxicity at 10 µM came out at 16.1%.

On to `Cc1ccc(F)c(N2CCCC(Nc3nccn4cnnc34)C2=O)c1` (stereo unspecified), for which the cytotoxicity at 10 µM was -0.115%. In the case of `Cc1nnc(NCC2(c3ccc(Cl)cc3Cl)CCOCC2)c(C#N)c1C`, the cytotoxicity at 10 µM turned out to be 1.98%. As to `CN1CC[C@]2(CN(CC3CC3)C[C@H]2c2ccccc2)C1=O`, the cytotoxicity at 10 µM came to 3.15%. As to `COCC1c2nnn(C)c2CCN1C(=O)COc1ccccc1OC` (stereo unspecified), the cytotoxicity at 10 µM was -105%.

Consider `CCN1C[C@H]2CCN(C(=O)Cc3cccc(OC)c3)CC[C@H]2S1(=O)=O`, for which the cytotoxicity at 10 µM came out at 9.86%.

On to `O=C1CCCN1Cc1nnc2n1CCCN(C(=O)c1ccc[nH]1)C2`, for which the cytotoxicity at 10 µM is -107%. For `Cc1noc(C)c1CN1CC[C@H](OCC2CC2)[C@@H](Cc2ccccc2)C1` the value was -65.8%; for `CCO[C@@H]1CCN(C(=O)c2cnc(C)cn2)[C@@H]1Cc1cnn(C)c1`, -72.7%; for `Cc1cc(CN2CC[C@H]3C(=O)N(c4cccnc4)CCO[C@H]3C2)no1`, -66.8%. The same measure for `O=C(c1ccoc1)N1CC[C@@H]2O[C@@H](COCc3ccccn3)CC[C@@H]21`: -71.1%; for `c1cnc(N2CCCC3(CCN(Cc4ccsc4)C3)C2)nc1` (stereo unspecified): -83.2%; for `CNCC[C@H]1CC(C)(C)Oc2ccc(C)cc21`: 0.526%. The same measure for `Cc1csc(N2CCN(C3CCc4ccccc4C3)CC2)n1` (stereo unspecified): 2.01%; for `O=c1cc(N2CCCC2)cnn1CCc1cccc(F)c1`: -12.8%. On to `CCN(Cc1ccncc1)C(=O)c1cc(C)c(C)c(S(N)(=O)=O)c1`, for which the cytotoxicity at 10 µM was -2.33%. On to `CC(C)(O)CCc1ccc(C(=O)N2CCN(CC(F)(F)F)CC2)cc1`, for which the cytotoxicity at 10 µM came to 6.16%. The same measure for `CCN(CC1CCOCC1)C(=O)C1CC(=O)N(Cc2cccnc2)C1` (stereo unspecified): 0.719%; for `CC(Cn1cnc2cn(C)nc2c1=O)Oc1cccnc1` (stereo unspecified): -11.7%; for `CCCc1nc(N(C)CCN2CCCCCC2)c2cnn(C)c2n1`: 3.22%. For `CCNC(=O)C1CCN(c2cc(-c3ccccc3F)nc3ccnn23)C1` (stereo unspecified), the cytotoxicity at 10 µM is 4.31%. The same measure for `O=C1CC[C@@H](C(=O)N2CCc3[nH]nc(COc4cccc(Cl)c4)c3C2)N1`: -52.1%; for `O=C(CO)N1CC[C@@H](N2CCN(c3ccccc3F)CC2)[C@H](O)C1`: -46%; for `CN(CCCc1cnn(C)c1)Cc1cc2n(n1)CCNC2`: 11.1%. Regarding `CCCc1nnc(N[C@H](C)c2ccc(OC)cc2)o1`, the cytotoxicity at 10 µM is -19.9%. For the compound `CC(C)CN1CCC(NCCNc2cccnc2)CC1`, the cytotoxicity at 10 µM is -5.25%. For `CCC(C)N(Cc1cccnc1)Cc1ccc2c(c1)OCCO2` (stereo unspecified) the value was -2.83%.

Take `CCn1cc(CN2CCCC(CO)(CCc3ccccc3)C2)c(C)n1` (stereo unspecified): the cytotoxicity at 10 µM was -4.63%. In the case of `Cc1cc(N2CCN(Cc3ccc(-c4cc[nH]n4)o3)CC2)cc(C)n1`, the cytotoxicity at 10 µM was found to be 2.17%. The same measure for `CCn1cc(-c2cc(C(F)F)n3nc(CC(=O)O)nc3n2)cn1`: -9.49%; for `O=C(c1csc(C2CC2)n1)N1CCCCC1Cn1cccn1` (stereo unspecified): 0.745%.

With `CCCc1nc(C)c(C(=O)NCCn2nc3ccccn3c2=O)s1`, the cytotoxicity at 10 µM is -10.1%.

As to `CNC(=O)C1CCN(CC(=O)Nc2cc(C(C)C)no2)CC1`, the cytotoxicity at 10 µM was -8.01%. Consider `CC(C)(C)c1cc(NC(=O)CN2CCCC2Cn2cccn2)on1` (stereo unspecified), for which the cytotoxicity at 10 µM was -15.3%.

Regarding `CC(=O)N1CCCN(C(=O)NCc2ccccn2)CC1`, the cytotoxicity at 10 µM is -7.37%. The same measure for `COc1c(CNCCNC(=O)c2ccc(C)cc2)c(C)nn1C`: -3.39%; for `CC1CN(CC(=O)Nc2cccnc2)CCN1c1nccs1` (stereo unspecified): -3.59%.

Regarding `COc1ccccc1N1CCC(CNCc2cccc(C#N)c2)C1` (stereo unspecified), the cytotoxicity at 10 µM was -5.21%. For `Cc1cnn(CCNCC(O)COc2c(C)ccc(C)c2C)c1` (stereo unspecified) the value was -8.78%.

Turning to `CCc1n[nH]c(C2CN(C(=O)Cn3ccccc3=O)CCO2)n1` (stereo unspecified), the cytotoxicity at 10 µM is -0.746%. The same measure for `CCn1cnnc1C1CCN(C(=O)COc2ccccc2)CC1`: 1.3%. The same measure for `CN1CCc2c(C#N)c(NCc3cccnc3)n3cnnc3c2C1`: 11.2%. Regarding `O=C(Nc1nc2c(s1)CNCC2)C1CC1`, the cytotoxicity at 10 µM is -0.0154%.

Turning to `CCOC(=O)N1CCN(c2nc(NC3CC3)c3ccccc3n2)CC1`, the cytotoxicity at 10 µM is -0.529%.

Consider `Cn1cc(C(=O)NCc2cn3c(n2)CN(Cc2ccccn2)CC3)cn1`, for which the cytotoxicity at 10 µM was -13.7%. For `CN(C)C(=O)NCc1ncn2c1CN(Cc1cccs1)CCC2` the value was 8.07%; for `Cc1cnc(N2CCOC3(CCCN(C)C3)C2)nc1` (stereo unspecified), 8.25%.

Turning to `c1cncc(N2CCOCC3(CN(Cc4cccs4)CCO3)C2)c1` (stereo unspecified), the cytotoxicity at 10 µM is -79.7%. For `Cc1cccc(COC[C@@]23CCC[C@@H]2CN(S(=O)(=O)N(C)C)C3)n1` the value was -6.87%; for `CC[C@@H]1N(Cc2ccsc2)CCC[C@]12CCC(=O)N2CCOC`, 7.36%; for `CO[C@@H]1CCN(S(=O)(=O)c2cccnc2)[C@@H]2CN(CC3CC3)C[C@@H]21`, -65.7%. As to `CN(Cc1cn2c(n1)CN(CC1CCOC1)CC2)Cc1ccco1` (stereo unspecified), the cytotoxicity at 10 µM is -82.9%. Regarding `c1ccc(OC2COC3(CCN(CC4CC4)CC3)C2)nc1` (stereo unspecified), the cytotoxicity at 10 µM was -75.2%. The same measure for `c1cc(CNCc2cccc3c2OCCCO3)cc(Cn2cncn2)c1`: 8.1%; for `O=C(C1CC=CC1)N1C[C@@H]2CN(Cc3ccsc3)CCO[C@@H]2C1`: -87.4%; for `CCOc1c(OC)cc(C=Cc2ncc(C(=O)NC)s2)cc1OC`: 1.62%. As for `CN(C)C(=O)CN1C[C@H]2CC[C@@H](C1)N(C/C=C/c1ccc(F)cc1)C2`, the cytotoxicity at 10 µM was -7.65%.
